# Published values collected from several papers.
# Protocols differ between the studies behind these lines.
Structure (SMILES),target or system,assay,system,conditions,measurement,result
COc1ccc(NCC(=O)Nc2c(C#N)sc(Nc3ccccc3)c2C(=O)Nc2ccc(OC)cc2)cc1,HCT-116,"cell growth or viability, SRB",,"10 µM, 48 h",viability,65.5%
Nc1ccc(-c2c(-c3ccccn3)nc3n2CCC3)cc1,Leishmania infantum,parasite growth,,"5 days, intracellular, amastigote",EC50,2510 nM
O=C1NC(=S)N/C1=C\c1c2ccccc2c(-c2ccc(N(c3ccccc3)c3ccccc3)cc2)c2ccccc12,Streptococcus mutans,"microbial killing, broth dilution",ATCC25175,,MBC,> 1000 µg/mL
COc1ccc(NC(=O)c2c(Nc3ccccc3)sc(C#N)c2NC(=O)CNc2ccc(OC)c(OC)c2)cc1,HCT-116,"cell growth or viability, SRB",,"1 µM, 48 h",viability,65.2%
N#Cc1ccc(-c2c(-c3ccccn3)nc3n2CCC3)cc1,Leishmania infantum,parasite growth,,"5 days, intracellular, amastigote",EC50,31600 nM
COc1ccc(NC(=O)c2c(Nc3ccccc3)sc(C(=O)NN=Cc3ccc(C)cc3)c2NC(C)=O)cc1,HCT-116,"cell growth or viability, SRB",,"0.1 µM, 48 h",viability,80.5%
CS(=O)(=O)c1ccc(-c2c(-c3ccccn3)nc3n2CCC3)cc1,Leishmania infantum,parasite growth,,"5 days, intracellular, amastigote",EC50,> 63100 nM
O=C(O)CN1C(=O)/C(=C/c2ccc(-c3ccc(N(c4ccccc4)c4ccccc4)cc3)cc2)SC1=S,Streptococcus mutans,"microbial growth, broth dilution",ATCC25175,,MIC,1000 µg/mL
COc1ccc(NC(=O)c2c(Nc3ccccc3)sc(C#N)c2NC(=O)CNc2ccccc2)cc1,HCT-116,"cell growth or viability, SRB",,"100 µM, 48 h",viability,75.7%
O=C(O)CN1C(=O)/C(=C/c2ccc(-c3ccc(N(c4ccccc4)c4ccccc4)cc3)c3ccccc23)NC1=S,Streptococcus mutans,"microbial killing, broth dilution",ATCC25175,,MBC,> 1000 µg/mL
NC(=O)N1c2ccccc2C=Cc2ccccc21,,MES seizures,rat,intraperitoneal,ED50,6.5 mg/kg
O=C(O)CN1C(=O)/C(=C/c2ccc(-c3ccc(N(c4ccccc4)c4ccccc4)cc3)cc2)NC1=S,Streptococcus mutans,"microbial killing, broth dilution",ATCC25175,,MBC,> 1000 µg/mL
COc1ccc(NC(=O)c2c(Nc3ccccc3)sc(C#N)c2NC(=O)CNc2ccc(Cl)cc2)cc1,HCT-116,"cell growth or viability, SRB",,"1 µM, 48 h",viability,60.1%
COc1ccc2nc(-c3cc(N(C)C)ccn3)c(N(C)c3ccc(F)cc3)n2c1,Leishmania infantum,parasite growth,,"intracellular, amastigote",EC50,1580 nM
O=C1NC(=S)N/C1=C\c1ccc(-c2ccc(N(c3ccccc3)c3ccccc3)cc2)cc1,Streptococcus mutans,"microbial killing, broth dilution",ATCC25175,,MBC,> 1000 µg/mL
COc1ccc(NC(=O)c2c(Nc3ccccc3)sc(C#N)c2NC(=O)CNc2ccc(Br)cc2)cc1,HCT-116,"cell growth or viability, SRB",,"1 nM, 48 h",viability,101%
COc1cccc(-c2nc3ccccn3c2Nc2ccc(F)cc2)n1,Leishmania infantum,parasite growth,,"5 days, intracellular, amastigote",EC50,> 63100 nM
COc1ccc2occ(/C=C/c3cc(OC)c(OC)c(OC)c3)c(=O)c2c1,HSC-2,"cell growth or viability, MTT",,6.7 h,CC50,50 µM
COc1ccc2nc(-c3ccccn3)c(N(C)c3ccc(F)cc3)n2c1,Leishmania infantum,parasite growth,,"5 days, intracellular, amastigote",EC50,794 nM
O=C(O)CN1C(=O)/C(=C/c2c3ccccc3c(-c3ccc(N(c4ccccc4)c4ccccc4)cc3)c3ccccc23)NC1=S,Streptococcus pyogenes,"microbial growth, broth dilution",ATCC19615,,MIC,> 1000 µg/mL
